OX1R antag-1: human HCRTR1 antagonism; O43613; CHO/OX1R cells, Fluo-8 calcium fluorescence, orexin A; inhibition, % at 5 µM; 0.43% of 330,000 active; AID 434989;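 active = inhibition above its plate's threshold, mean inhibition of all tested compounds on the plate plus 3 SD, cut at about 37% in these data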
Target sequence (O43613 whole entry, looked up): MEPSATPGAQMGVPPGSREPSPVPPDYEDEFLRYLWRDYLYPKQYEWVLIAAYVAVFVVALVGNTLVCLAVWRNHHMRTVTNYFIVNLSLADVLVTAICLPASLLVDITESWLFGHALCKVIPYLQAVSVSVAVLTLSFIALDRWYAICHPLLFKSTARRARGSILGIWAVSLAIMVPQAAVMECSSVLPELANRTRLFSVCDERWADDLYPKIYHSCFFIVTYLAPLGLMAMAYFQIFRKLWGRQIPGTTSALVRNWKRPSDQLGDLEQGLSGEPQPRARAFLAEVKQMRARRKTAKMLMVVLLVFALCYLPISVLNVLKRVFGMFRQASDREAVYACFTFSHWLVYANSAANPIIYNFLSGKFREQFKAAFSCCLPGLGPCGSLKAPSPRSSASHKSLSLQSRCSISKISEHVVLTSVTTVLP
OX1R antag-2: antagonists of human orexin 1 receptor (OX1R); inhibition, % at 6.6 µM; OX1R-expressing cells, FRET antagonist read-out; 1.8% of 330,000 active; O43613; in the data active = inhibition mostly above about 38%, no sharp cut-off; inactive = mostly below about 40%
TAAR1 antag: human TAAR1 antagonism. Q96RJ0. 1.5% of 360,000 active. AID 624466. inhibition, % at 3 µM. CHO RD-HGA16 TAAR1, Fluo-8 calcium fluorescence, antagonist;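 active = inhibition above a per-plate cutoff, the mean inhibition of test compounds on that plate plus 3 SD, cut at about 49% in these data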
Target sequence (Q96RJ0 whole entry, looked up): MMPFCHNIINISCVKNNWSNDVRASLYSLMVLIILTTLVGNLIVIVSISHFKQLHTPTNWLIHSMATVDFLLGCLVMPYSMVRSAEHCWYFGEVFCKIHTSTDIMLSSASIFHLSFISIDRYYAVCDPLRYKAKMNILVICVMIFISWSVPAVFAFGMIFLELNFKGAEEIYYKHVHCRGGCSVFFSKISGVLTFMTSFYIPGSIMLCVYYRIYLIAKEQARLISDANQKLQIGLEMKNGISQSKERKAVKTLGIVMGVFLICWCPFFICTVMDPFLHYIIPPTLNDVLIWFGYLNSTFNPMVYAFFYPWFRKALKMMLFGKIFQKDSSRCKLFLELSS
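Test system: RD-HGA16 CHO cells with stable hTAAR1 and Gα16 / Probe or stimulus: EC80 β-phenethylamine stimulus / Times: seeding 17-24 h prior, 75-min 37 °C, 30-min RT dye loading / Detection: Fluo-8 calcium-sensitive fluorescence / Read-out basis: % inhibition scaled between DMSO and EC80 PEA controls / Repeats: singlicate, one well per test compound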
CHO parental Ca: signal in parental CHO cells, OX1R antagonist counter-screen. inhibition, % at 5.6 µM. parental CHO-K1, ATP-induced calcium, Fluo-8 fluorescence. 0.63% of 330,000 active;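 active = inhibition above that plate's mean sample inhibition plus 3 SD, cut at about 26% in these data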
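Test system: untransfected parental CHO cell line; also added: ATP stimulus; dosing: 5.6 µM, single dose; signal: calcium-sensitive Fluo-8 fluorescence; measure: percent inhibition of ATP-evoked calcium rise, normalized to controls; benchmarks: low control ATP plus DMSO, high control DMSO only; replication: one well per compound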
TAAR1 ag: human TAAR1 agonism | 0.99% of 360,000 active | CHO RD-HGA16 TAAR1, Fluo-8 calcium fluorescence; vehicle wells 0%, saturating PEA agonist 100% | Q96RJ0 | activation, % at 3 µM;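 active = activation above the mean activation of all test compounds in the run plus 3 SD, cut at about 38% in these data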
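Benchmarks: low control DMSO, high control PEA (EC100); System: CHO RD-HGA16 cells carrying human TAAR1 plus Gα16; Detection: Fluo-8 fluorescence, 5 s baseline then 140 s kinetic read; Schedule: 17-24 h plating, Fluo-8 75 min 37 °C, 30 min RT; Read-out basis: % activation from peak over basal fluorescence ratio, DMSO-to-PEA scaled.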
GPR7 antag: human neuropeptides B/W receptor 1 antagonism; P48145; GPR7-expressing cells, fluorescence antagonist assay; inhibition, % at 4.4 µM; 1.1% of 290,000 active; AID 1861; in the data active = inhibition above about 16%, passing the limit was not always enough;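 note: cells stimulated with the agonist NPW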
Of the large screens only hits and unclear results are named; the others gave an inactive call. An excerpt weighted towards active compounds, which were near 4.6% of everything screened.

FC(F)(F)c1nnc(N2CCN(c3ccc(Cl)cc3)CC2)s1	none
c1ccc2nc(-c3ccc(N4CCOCC4)cc3)ccc2c1	none
CCCNC(=O)C1CCC(CNS(=O)(=O)c2cccc3nsnc23)CC1 (stereo unspecified)	none
CC(C)(C)c1ccc(OCCC(=O)OCC(=O)NC2CC2)cc1	none (no result: GPR7 antag)
COC(=O)N/N=C/c1cc(OC)c(O)c([N+](=O)[O-])c1	OX1R antag-2 51
CN1C(=O)C2(C(C#N)=C(N)Oc3c2oc(CO)cc3=O)c2ccccc21 (stereo unspecified)	none
COc1cc(Cn2c3ccc(NC(=O)CCc4cccnc4)cc3c(=O)n2C)ccc1F	none (no result: OX1R antag-1, OX1R antag-2, CHO parental Ca, GPR7 antag)
O=C(O)c1ccccc1-c1c2cc(I)c(=O)c(I)c-2oc2c(I)c(O)c(I)cc12	OX1R antag-1 79, TAAR1 antag 83, CHO parental Ca 78, TAAR1 ag 136 (no result: GPR7 antag)
Cc1cccc(OCC(=O)Nc2ccccc2N2CCCCC2)c1	none
O=C(CSc1nnc2ccc(-c3ccncc3)nn12)c1cccs1	OX1R antag-2 44.3
CCCCc1ccc(S(=O)(=O)N2CCC3(CC2)OCCO3)cc1	none
Cc1ccc(NS(=O)(=O)c2ccc(OCC(=O)NCc3ccco3)cc2)cc1	TAAR1 ag 40
Cc1ccc(S(=O)(=O)N2CCN(C(=O)CCn3cncn3)CC2)cc1C	none
CCOC(=O)c1ccc(NC(=O)CSC2=NC(=O)C(CC)C(=O)N2)cc1 (stereo unspecified)	none
CC(=O)Nc1nc(COc2ccc3ccccc3c2)cs1	TAAR1 ag 38
CCc1ccc(NC(=O)CSc2nc(C)cs2)cc1	none (no result: OX1R antag-1, OX1R antag-2, CHO parental Ca, GPR7 antag)
C=CCOC(=O)C1=C(C)N=C2SCCC(=O)N2C1c1ccc(OC(=O)c2ccco2)cc1 (stereo unspecified)	GPR7 antag 25.5
Cc1ccc(S(=O)(=O)/N=C2/NC(=O)/C(=C\c3ccccc3)S2)cc1	OX1R antag-2 32.6 (no result: GPR7 antag)
O=C(CCN1C(=O)C2CC=CCC2C1=O)Nc1nc(-c2ccc(F)c(F)c2)cs1 (stereo unspecified)	TAAR1 antag 60.3 (no result: GPR7 antag)
CC(NC(=O)CCNS(=O)(=O)c1ccc2c(c1)oc(=O)n2C)c1ccccc1 (stereo unspecified)	none
Cn1c(=O)c2c(ncn2CC(=O)OCCCC(=O)c2ccc(Br)cc2)n(C)c1=O	CHO parental Ca 34.7 (no result: GPR7 antag)
O=C(c1cccc(S(=O)(=O)N2CCN(c3ccccc3)CC2)c1)N1CCCC(C(F)(F)F)C1 (stereo unspecified)	CHO parental Ca 33.8 (no result: GPR7 antag)
Cc1ccc(C2=Nn3c(COc4ccc(Cl)cc4)nnc3SC2CC(=O)O)cc1 (stereo unspecified)	none
O=c1c2ccccc2ncn1-c1cccc([N+](=O)[O-])c1	none (no result: GPR7 antag)
Cc1ccccc1NC(=O)CN1CCc2ccccc2C1	none
COc1cc(-c2noc(-c3cccs3)n2)cc(OC)c1OC	OX1R antag-2 48
O=C(/C=C/c1ccc(Cl)c([N+](=O)[O-])c1)Nc1ccc(NC(=O)c2ccco2)cc1	none (no result: OX1R antag-1, OX1R antag-2, CHO parental Ca)
Nc1cc(C(=O)N/N=C/c2cccc([N+](=O)[O-])c2)n[nH]c1=O	OX1R antag-2 51.7
COc1cc(C(=O)Nc2cccc(NC(=O)c3cccs3)c2)cc(OC)c1OC	TAAR1 antag 51.2 (no result: OX1R antag-1, OX1R antag-2, CHO parental Ca)
Cc1cc(C(=O)Nc2c(C)nn(Cc3c(Cl)cccc3Cl)c2C)no1	none
CNC(=O)Nc1cccc2cccnc12	none
O=C(Cc1ccccc1)Nn1c(O)c(/C=C2\C=Nc3ccccc32)sc1=S	TAAR1 antag 54.3
O=C(COC(=O)c1ccc(O)cc1)Nc1ccccc1-c1ccccc1	TAAR1 antag 60.5, CHO parental Ca 42.9
COc1ccc(NC(=O)c2oc3ccc(S(=O)(=O)N4CCOCC4)cc3c2C)c(OC)c1	none (no result: OX1R antag-1, OX1R antag-2, CHO parental Ca, GPR7 antag)
O=S(=O)(c1ccccc1)N1CCN(c2ccnc3cc(Cl)ccc23)CC1	CHO parental Ca 89
C=CC[C@@H](CC(=O)N(CCO)Cc1ccccc1)C(=O)N[C@H](COC(=O)[C@@H](CC=C)Cc1ccc(F)cc1)Cc1c[nH]c2ccccc12	TAAR1 antag 58.7 (no result: GPR7 antag)
COC(=O)C(Cc1ccc(OC(=O)c2ccccc2C)cc1)N1Cc2ccccc2C1=O (stereo unspecified)	TAAR1 antag 52.4
Cc1ccnc(NC(=O)COc2ccc3oc4c(c3c2)CCCC4)c1	OX1R antag-2 54
CCc1cccc(CC)c1NC(=O)NC1CCCCC1	none
Cc1ccc(S(=O)(=O)NN=Cc2c(O)ccc3ccccc23)cc1	none (no result: OX1R antag-1, OX1R antag-2, CHO parental Ca, GPR7 antag)
CCN1CCN(CC(=O)Nc2ccccc2)C(=O)C1=O	GPR7 antag 15.3
COc1ccc(N2CCN(C(=O)C3CCN(C(=O)c4ccc([N+](=O)[O-])cc4)CC3)CC2)cc1	OX1R antag-2 51.4
O=C(O)[C@H](Cc1ccccc1)N1Cc2ccccc2C1=O	none
O=C1c2cccc3c([N+](=O)[O-])ccc(c23)C(=O)N1c1ccccn1	OX1R antag-2 68
C=CC[n+]1c(/C=C2\C=Cc3cc(C)ccc3N2CC)ccc2ccccc21	OX1R antag-1 68.9, OX1R antag-2 114.0, CHO parental Ca 56.2, GPR7 antag 35.4
CC(=O)Nc1ccc(Nc2ncnc(N)c2[N+](=O)[O-])cc1	OX1R antag-2 36.7
O=[N+]([O-])c1cccc(N=NN(CCO)c2cccc([N+](=O)[O-])c2)c1	TAAR1 antag 51
CCOC(=O)c1sc(NC(=O)c2c(C)noc2C)c(C(=O)OCC)c1C	none (no result: OX1R antag-1, OX1R antag-2, TAAR1 antag, CHO parental Ca, TAAR1 ag)
COc1cc(/C=C2\C(=O)N(CCC#N)N=C2C)ccc1OCC(=O)Nc1ccccc1	TAAR1 antag 54.3
O=S(=O)(c1cccs1)N1CCN(c2ccnc3cc(Cl)ccc23)CC1	none
CC1CN(Cc2cc(=O)n3ccsc3n2)CC(C)O1 (stereo unspecified)	TAAR1 ag 40
CCNC(=S)NNC(=O)c1cc(-c2ccc(OC)cc2)nc2ccccc12	none
CCOC(=O)c1ccc(-n2cccc2/C=C2\NC(=O)NC2=O)cc1	TAAR1 antag 51 (no result: GPR7 antag)
Cc1cc(C)c(NC(=O)CS(=O)CC(=O)Nc2ccc(-n3cnnn3)c(C)c2)c(C)c1 (stereo unspecified)	none
NS(=O)(=O)c1ccc(CCNC(=O)CCCCCn2c(=S)[nH]c3ccc(Br)cc3c2=O)cc1	TAAR1 antag 60.0, GPR7 antag 17.1
COc1cccc(NC2=Nc3cccc4cccc2c34)c1	OX1R antag-2 72
NC(=O)[C@@H]1CCCNc2c(F)cc([N+](=O)[O-])cc2C(=O)N[C@@H](CCC(=O)O)C(=O)N[C@@H](CO)C(=O)N1	OX1R antag-2 60.1
Cc1ccc(S(=O)(=O)n2[nH]c(=O)cc2NC(=O)c2cccs2)cc1	none (no result: TAAR1 antag, TAAR1 ag)
Cc1cc(=O)[nH]c(SCC(=O)N2CCCC2)n1	none (no result: GPR7 antag)
Cc1cccc(N2CCN(C(=O)c3ccccc3OCc3c(C)noc3C)CC2)c1C	none (no result: GPR7 antag)
Cc1ccc(NC(=O)CSc2nc3nc(C)c(Br)cc3[nH]2)cc1F	OX1R antag-2 45
O=C(NCc1cccc(F)c1)c1cccc2c1C(=O)c1ccc(N3CCCC3)cc1S2(=O)=O	none (no result: TAAR1 antag, TAAR1 ag, GPR7 antag)
O=C(N/N=C/c1ccc(-c2ccc([N+](=O)[O-])cc2)o1)C(O)c1ccccc1 (stereo unspecified)	none
Cc1ccc(S(=O)(=O)N(C)c2ccc(OCC(=O)OCc3nnc(-c4ccccc4)o3)cc2)cc1	none (no result: OX1R antag-1, OX1R antag-2, CHO parental Ca, GPR7 antag)

Bioassay records from PubChem BioAssay.
